Assay outcomes deposited in PubChem by Broad Institute.
A selection: hits, their analogues and other compounds. The true share with any hit is near 5.9%.
Pf Dd2 growth = inhibitors of Plasmodium falciparum Dd2 growth | AID 1159554 | P. falciparum Dd2 growth, SYBR Green, 72 h; active compounds read low | activity change, % at 10 µM | 94,000 tested, 2.3% active; in the data active = activity change below about -80%; inconclusive = no clear call, values can overlap the other calls
IDH1 R132H inh = blocks human IDH1 R132H reductase activity; diaphorase/resazurin fluorescence, 60 min; O75874; 70,000 tested, 0.18% active; inhibition, % at 10 µM; in the data active = inhibition above about 34%; inconclusive = no clear call, values can overlap the other calls; inactive = below about 11%;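 also: 0% = DMSO and 100% = no enzyme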
Target sequence (O75874 whole entry R132H): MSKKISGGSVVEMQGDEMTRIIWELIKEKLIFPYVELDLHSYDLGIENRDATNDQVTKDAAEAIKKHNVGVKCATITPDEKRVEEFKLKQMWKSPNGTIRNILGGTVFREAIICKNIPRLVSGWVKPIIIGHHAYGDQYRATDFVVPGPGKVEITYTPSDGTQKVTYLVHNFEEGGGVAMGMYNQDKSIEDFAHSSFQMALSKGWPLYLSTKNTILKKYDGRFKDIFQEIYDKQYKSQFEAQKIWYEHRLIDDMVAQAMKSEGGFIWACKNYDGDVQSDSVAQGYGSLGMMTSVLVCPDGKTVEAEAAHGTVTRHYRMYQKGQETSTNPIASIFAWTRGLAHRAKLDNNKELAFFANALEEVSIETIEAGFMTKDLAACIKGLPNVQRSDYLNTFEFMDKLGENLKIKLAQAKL
T cruzi growth = blocks T. cruzi growth in NIH3T3 culture | T. cruzi beta-gal in NIH3T3, GalScreen luminescence, 90 h | inhibition, % at 8.34 µM | 77,000 tested, 5.9% active | AID 624255;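 active = mean inhibition above about 93%, with at least 55% of replicates each passing it, limit read from the data, passing the limit was not always enough; inconclusive = only one of those two conditions holds; inactive = neither condition holds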
KDM4C inh = inhibitors of human demethylase GASC-1 KDM4C; 96,000 tested, 0.15% active; Q9H3R0; inhibition, % at 12.5 µM; GST-KDM4C 2-372, H3K9me3 peptide, LANCE TR-FRET; AID 720574;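 active = mean replicate inhibition above about 25%, with at least 55% of replicates also reaching it, limit read from the data, passing the limit was not always enough; inconclusive = only one of those two conditions met; inactive = neither condition met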
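Compound: one test concentration per compound; Material: GST-GASC-1 enzyme fragment 2-372; Amount: GASC-1 enzyme at 10 nM final in reaction; Also added: H3K9me3 peptide substrate, Fe(II), 2-oxoglutarate; Technique: LANCE TR-FRET; Times: 30 min demethylation and 1 h detection at room temperature.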
Starred values were filed as active, the others as inactive; u = inconclusive; x = not tested or not shown.

SMILES	Pf Dd2 growth	IDH1 R132H inh	T cruzi growth	KDM4C inh
Cc1noc(C)c1S(=O)(=O)Nc1ccc2c(c1)C(=O)N([C@H](C)CO)C[C@@H](C)[C@@H](CN(C)C(=O)Nc1cccc3ccccc13)OCCCC[C@@H](C)O2	-88*	x	83	-3
C[C@@H]1CN([C@@H](C)CO)C(=O)c2cccc(NC(=O)C3CC3)c2O[C@H]1CN(C)Cc1ccc(-c2ccccc2)cc1	-89*	x	59	-1
C[C@H]1CCCCO[C@H](CN(C)C(=O)Nc2cccc3ccccc23)[C@@H](C)CN([C@@H](C)CO)C(=O)c2cc(NC(=O)Nc3ccc(F)cc3)ccc2O1	8	x	17	-2
O=C(COc1ccc(Br)cc1)Nc1cccc(-c2nnc(-c3ccccc3)o2)c1	x	0	x	x
C[C@@H]1CN([C@@H](C)CO)S(=O)(=O)c2ccc(C#CC3CCCC3)cc2O[C@H]1CN(C)Cc1cccnc1	-69	x	93	1
C[C@H](C(=O)N(C)C[C@@H]1OCc2ccccc2-c2c(n(C)c3ccccc23)C(=O)N([C@@H](C)CO)C[C@H]1C)c1ccccc1	-67	x	x	-1
C[C@@H]1CN([C@H](C)CO)C(=O)c2cccc(NC(=O)CCCCCC(=O)Nc3ccccc3N)c2O[C@@H]1CN(C)C(=O)Nc1ccc(F)cc1	-86*	x	x	0
O=C(C1CCCC1)N1CC[C@@H]2[C@H](CO)Nc3ccc(C4=CCCCC4)cc3[C@@H]21	-83*	x	x	6
C[C@@H]1CN([C@@H](C)CO)C(=O)Cc2cc(NC(=O)Nc3ccc4c(c3)OCO4)ccc2O[C@H]1CN(C)Cc1ccc2c(c1)OCO2	-87*	-11	70	2
C[C@@H]1CCCCO[C@H](CN(C)Cc2ccncc2)[C@H](C)CN([C@H](C)CO)C(=O)c2cc(NC(=O)C3CCCCC3)ccc2O1	x	x	22	-1
C[C@H]1CN([C@@H](C)CO)C(=O)c2cc(C#Cc3ccccn3)cnc2O[C@H]1CN(C)Cc1ccncc1	11	3	44	3
CCCNC(=O)N1CCC2(CC1)CN(Cc1cccc(F)c1)[C@@H](CO)c1[nH]c3cc(OC)ccc3c12	-79	x	x	1
C[C@@H]1CCCCO[C@@H](CN(C)Cc2ccc(C(=O)Nc3ccccc3N)cc2)[C@@H](C)CN([C@H](C)CO)C(=O)c2cc(NC(=O)CCC(F)(F)F)ccc2O1	-92*	x	x	0
C[C@@H]1CCCCO[C@@H](CN(C)C(=O)Nc2cccc3ccccc23)[C@H](C)CN([C@@H](C)CO)C(=O)c2cc(NC(=O)C3CCCCC3)ccc2O1	-83*	1	113	-8
C[C@H]1CCCCO[C@H](CN(C)Cc2ccc(Cl)c(Cl)c2)[C@@H](C)CN([C@@H](C)CO)C(=O)c2cc(NC(=O)Nc3ccc4c(c3)OCO4)ccc2O1	-56	x	68	-2
CCC(=O)N1CC2(C1)CN(Cc1ccccc1Cl)[C@H](CO)c1[nH]c3cc(OC)ccc3c12	-85*	x	x	0
CCc1cnc(N2[C@H](C#N)[C@H](c3ccc(C4=CCCCC4)cc3)[C@H]2CO)s1	-25	x	93	x
C[C@@H]1CN([C@H](C)CO)C(=O)c2ccccc2-c2ccccc2CO[C@@H]1CN(C)Cc1ccccc1C(F)(F)F	-93*	x	x	-1
COc1ccc2c3c(n(C)c2c1)[C@@H](CO)N(C(=O)C1CC1)CC31CCN(C(=O)Nc2cccc(F)c2)CC1	-91*	x	x	-3
CC1OC(OC2C(CO)OC(OC(=O)[C@]34CCC(C)(C)CC3C3=CCC5[C@@]6(C)CC[C@H](OC7OC(C)C(OC8OCC(O)(COC9OCC(O)C(OC%10OCC(OC%11OCC(O)(CO)C%11O)C(O)C%10O)C9O)C8O)C(O)C7O)C(C)(C)C6CC[C@@]5(C)[C@]3(C)CC4)C(O)C2O)C(O)C(O)C1O (stereo not given in full)	x	0	x	x
C[C@@H]1CN([C@@H](C)CO)C(=O)c2cccc(NC(=O)C3CCOCC3)c2O[C@H]1CN(C)Cc1ccc(-c2ccccc2)cc1	-84*	x	56	2
O=C(CC1NC2CCCCC2NC1=O)Nc1ccccc1 (stereo not given)	x	5	x	x
COc1ccc(NC(=O)Nc2ccc3c(c2)C(=O)N([C@@H](C)CO)C[C@H](C)[C@@H](CN(C)Cc2ccc(C(F)(F)F)cc2)OCCCC[C@@H](C)O3)cc1	-91*	x	66	-2
CCCN1C[C@H](C)[C@@H](OC)CN(C)C(=O)c2cc(NC(=O)Nc3cccc(F)c3)ccc2OC[C@H]1C	-82*	x	-13	3
CS(=O)(=O)N1[C@H](C#N)[C@H](c2ccccc2-c2ccccc2)[C@H]1CO	-94*	x	x	0
SMILES	Pf Dd2 growth	IDH1 R132H inh	T cruzi growth	KDM4C inh
C[C@@H]1CN([C@H](C)CO)C(=O)c2c(c3ccccc3n2C)-c2ccccc2CO[C@@H]1CN(C)Cc1cccc(F)c1	-88*	x	x	-2
C[C@H](CO)N1C[C@H](C)[C@H](CN(C)C(=O)Nc2ccc(C(F)(F)F)cc2)Oc2ccc(NC(=O)Nc3cccc4ccccc34)cc2C1=O	-83*	0	88	-1
Cc1ccc(-c2ccc([C@@H]3[C@H]4CN(C(=O)Nc5cccc(F)c5)CC(=O)N4[C@H]3CO)cc2)cc1	-13	x	x	-2
COC(=O)c1ccccc1NC(=O)COc1ccc2c(C)cc(=O)oc2c1	x	0	x	x
O=C(Nc1cccc(Br)c1)C1CN(S(=O)(=O)c2ccccc2)CCN1S(=O)(=O)c1ccccc1 (stereo not given)	x	0	x	x
OC[C@@H]1Nc2ccc(-c3cccc(F)c3)cc2[C@@H]2[C@H]1CCN2Cc1ccc(F)cc1	-81*	x	83	0
Cc1cccc(-c2ccc([C@@H]3[C@@H](CO)N4CCCCN(CCC(F)(F)F)C[C@@H]34)cc2)c1	-22	x	93	-2
COc1ccc(C(=O)Oc2ccc(C)c3c2C(=O)OC(C)C3)c2c1C(=O)OC(C)C2 (stereo not given)	x	0	x	x
COc1cccc(NC(=O)N2[C@H](CO)[C@H](c3ccccc3)[C@H]2CNCC(C)C)c1	-82*	x	45	0
CCC(=O)N1CC2(C1)CN(Cc1ccc(Cl)cc1)[C@@H](CO)c1[nH]c3cc(OC)ccc3c12	-90*	x	x	-1
C[C@@H]1CN([C@H](C)CO)C(=O)c2cccc(NC(=O)Nc3cccc4ccccc34)c2O[C@@H]1CN(C)S(=O)(=O)c1ccccc1	-81*	x	24	2
O=C(C[C@@H]1CC[C@@H]2[C@H](COC[C@@H](O)CN2C(=O)c2ccccc2F)O1)NCc1ccc(-c2ccccc2)cc1	-86*	x	x	1
O=C(CSc1nnc(-c2ccccc2O)n1-c1ccccc1)Nc1ccccc1Cl	x	1	x	x
CN(C)CCCN1C(=O)C(=O)C(C(=O)c2cccs2)C1c1ccco1 (stereo not given)	x	-1	x	x
C[C@@H]1CN([C@@H](C)CO)C(=O)c2cccc(NC(=O)Nc3ccc(C(F)(F)F)cc3)c2O[C@H]1CN(C)C(=O)Nc1cccc2ccccc12	-88*	1	88	1
CC(C)NC(=O)Nc1ccc2c(c1)C(=O)N([C@H](C)CO)C[C@H](C)[C@H](CN(C)C(=O)Nc1cccc3ccccc13)OCCCC[C@@H](C)O2	-23	3	2	-1
CN(C)c1ccc2c(c1)[C@H]1C[C@H](CC(=O)NCc3ccccc3)O[C@H](CO)[C@H]1O2	-53	-1	51	44*
